Laboratory results from ChEMBL document CHEMBL6092204, “Synthesis of pyridyl pyrimidine hedgehog signaling pathway inhibitors and their antitumor activity in human pancreatic cancer” (Eur J Med Chem, 2024).

Assays:
PANC-1 [1] = assay: Induction of cell cycle arrest in human PANC-1 cells assessed as accumulation at G2 phase at 2.5 uM incubated for 48 hrs by PI/RNase staining based flow cytometry (reference value: 5.83 %); assay type: functional
[2] = Toxicity in BALB/c nude mouse xenografted with human BxPC-3 cells assessed as cellular edema in liver at 5 to 15 mg/kg, ip qd for 21 days by H and E staining based analysis; conditions: in vivo, 504 h
PANC-1 [3] = assay: Induction of cell cycle arrest in human PANC-1 cells assessed as accumulation at S phase at 2.5 uM incubated for 48 hrs by PI/RNase staining based flow cytometry (reference value: 7.58 %); assay type: functional
BXPC-3 [4] = assay: Inhibition of Hh signaling pathway in human BXPC-3 cells assessed as reduction in Gli1 level incubated for 48 hrs by Western blot analysis; assay type: cell-based; conditions: dose 2.5-10 µM
Method in brief: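 Cells were treated in 6-well plates for 48 h, lysed by sonication in RIPA with PMSF, and quantified by BCA. 20-30 μg protein was run on 6-12% gradient SDS-PAGE and transferred to PVDF. Membranes were blocked 2 h at room temperature, probed with anti-Gli1 overnight at 4 °C and secondary 1.5 h at room temperature, then developed by ECL. Densitometry was normalised to β-actin; three separate experiments.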

[5] = Toxicity in BALB/c nude mouse xenografted with human BxPC-3 cells assessed as body weight loss at 5 to 15 mg/kg, ip qd for 21 days; conditions: in vivo, 504 h
BXPC-3 [6] = assay: Induction of cell cycle arrest in human BXPC-3 cells assessed as accumulation at G2 phase at 2.5 uM incubated for 48 hrs by PI/RNase staining based flow cytometry (reference value: 8.15 %); assay type: functional
PANC-1 [7] = assay: Induction of apoptosis in human PANC-1 cells assessed as viable cells at 5 uM incubated for 48 hrs by Annexin V-FITC/PI staining based flow cytometry (reference value: 93.2 %); assay type: functional; conditions: read-out: Activity
[8] = Toxicity in BALB/c nude mouse xenografted with human BxPC-3 cells assessed as tissue fibrosis in spleen at 5 to 15 mg/kg, ip qd for 21 days by H and E staining based analysis; conditions: in vivo, 504 h
PANC-1 [9] = assay: Induction of apoptosis in human PANC-1 cells assessed as necrotic cells at 5 uM incubated for 48 hrs by Annexin V-FITC/PI staining based flow cytometry (reference value: 2.24 %); assay type: functional
[10] = Toxicity in BALB/c nude mouse xenografted with human BxPC-3 cells assessed as cellular edema in lung at 5 to 15 mg/kg, ip qd for 21 days by H and E staining based analysis; conditions: in vivo, 504 h
BXPC-3 [11] = assay: Induction of cell cycle arrest in human BXPC-3 cells assessed as accumulation at G2 phase at 5 uM incubated for 48 hrs by PI/RNase staining based flow cytometry (reference value: 8.15 %); assay type: functional

CN(C)Cc1ccc(NC(=O)c2ccc(Nc3nccc(-c4cccnc4)n3)cc2)cc1
Activity (PANC-1 [1]): 7.2% | Activity [2]: Non-toxic | Activity (PANC-1 [3]): 7.73% | inhibition (BXPC-3 [4]): Dose-dependent-effect | Activity [5]: Non-toxic | Activity (BXPC-3 [6]): 11.3% | viability at 5 µM (PANC-1 [7]): 87.3% | Activity [8]: Non-toxic | Activity (PANC-1 [9]): 2.39% | Activity [10]: Non-toxic | Activity (BXPC-3 [11]): 12.5%
